Laboratory results published in ChEMBL document CHEMBL3351976, “Flexible, polymer-supported synthesis of sphingosine derivatives provides ceramides with enhanced biological activity” (Bioorg Med Chem, 2014).
pIC50: −log10 of the molar value.

Columns and labels:
HepG2 = experiment: Antiproliferative activity against human HepG2 cells after 24 hrs by Alamar blue assay; format: functional, cell-based; details: for pIC50: Homo sapiens, HepG2, 24 h, read-out: IC50; for IC50: hepg2
In short: (§1)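 Cells seeded at 5000 per well and preincubated 24 h at 37 °C/5% CO₂, then exposed to compounds in DMSO (final DMSO 0.5%; DMSO-only controls) at 6.25–200 µM for a further 24 h at 37 °C. Alamar Blue added to 10% final, fluorescence read (ex 535/em 590 nm) after 4 h and 24 h further incubation. IC50 from triplicates.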

[1] = Antiproliferative activity against rat PC12 cells after 24 hrs by Alamar blue assay; format: functional, cell-based, PC-12; details: for pIC50: Rattus norvegicus, PC-12, 24 h, read-out: IC50; for IC50: pc-12; in short: as §1
[2] = Antiproliferative activity against human HL60 cells after 24 hrs by Alamar blue assay; format: functional, cell-based, HL-60; details: for pIC50: Homo sapiens, HL-60, 24 h, read-out: IC50; for IC50: hl-60; in short: as §1

SMILES | pIC50 (HepG2) | pIC50 [1] | pIC50 [2] | IC50 (HepG2) | IC50 [1] | IC50 [2]
CCCCCCCCCCCCC/C=C/[C@@H](O)[C@H](CO)NC(C)=O | 4.24 | 4.01 | 4.59 | – | – | –
CCCCCCCCCCCCC/C=C/C(=O)[C@H](CO)NC(C)=O | 3.76 | < 3.70 | 4.37 | – | – | –
CCCCCCCCc1ccc(/C=C/[C@@H](O)[C@H](CO)NC(C)=O)cc1 | 4.51 | 4.40 | 4.96 | – | – | –
CC(=O)N[C@@H](CO)[C@H](O)/C=C/c1ccc(-c2ccccc2)cc1 | – | – | – | ND(Unstable) | ND(Unstable) | ND(Unstable)
CCCCCCCCc1ccc(/C=C/C(=O)[C@H](CO)NC(C)=O)cc1 | 4.19 | 4.15 | – | – | – | ND(Unstable)
CC(=O)N[C@@H](CO)C(=O)/C=C/c1ccccc1 | < 3.70 | 4.38 | 4.32 | – | – | –
CC(=O)N[C@@H](CO)C(=O)/C=C/c1ccc(-c2ccccc2)cc1 | 4.39 | 4.23 | 4.30 | – | – | –
CC(=O)N[C@@H](CO)[C@H](O)/C=C/c1ccccc1 | – | – | – | ND(Unstable) | ND(Unstable) | ND(Unstable)
